Source: ChEMBL document CHEMBL3120102, “Structure-based design, synthesis and biological evaluation of novel anthra[1,2-d]imidazole-6,11-dione homologues as potential antitumor agents” (2013)

Columns and labels:
MDA-MB-435 = assay: Cytotoxicity against human MDA-MB-435 cells assessed as cell growth at 10 uM after 48 hrs by SRB assay; format: functional; conditions: MDA-MB-435, 48 h, read-out: Activity
How it was run: (§1)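 First stage of the NCI 60 human tumour cell line screen: a single dose is tested against every line. Cell growth is read as cellular protein by sulforhodamine B colorimetry after 48 h of drug exposure, with reference to a time-zero control and to untreated plates.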

PC-3 = assay: Cytotoxicity against human PC3 cells assessed as cell growth at 10 uM after 48 hrs by SRB assay; format: functional; conditions: PC-3, 48 h, read-out: Activity; how it was run: as §1
DU-145 = assay: Cytotoxicity against human DU145 cells assessed as cell growth at 10 uM after 48 hrs by SRB assay; format: functional; conditions: DU-145, 48 h, read-out: Activity
How it was run: (§2)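 NCI 60-cell-line screen, first stage: compound at a single dose of […] (unit as printed) for 48 h. Cellular protein was measured by sulforhodamine B colorimetry. Growth was determined using a time-zero cell control and plates not exposed to drug.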

MDA-MB-231 = assay: Cytotoxicity against human MDA-MB-231 cells assessed as cell growth at 10 uM after 48 hrs by SRB assay; format: functional; conditions: MDA-MB-231, 48 h, read-out: Activity; how it was run: as §1
NCI-H226 = assay: Cytotoxicity against human NCI-H226 cells assessed as cell growth at 10 uM after 48 hrs by SRB assay; format: functional; conditions: NCI-H226, 48 h, read-out: Activity; how it was run: as §1
[1] = Cytotoxicity against human H1299 cells assessed as cell viability at 1 uM after 48 hrs by MTT assay; format: functional; conditions: NCI-H1299, 48 h, read-out: Activity
How it was run: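 About 2×10³ H1299 cells per well were grown for 24 h at 37 °C in 5% CO2. Compound was dissolved in DMSO immediately before use, diluted in complete medium and left on cells for 48 h. MTT was then added for 4 h at 37 °C, followed by SDS/DMF lysis buffer for 16 h at 37 °C. Absorbance was read at 550 nm.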

HOP-62 = assay: Cytotoxicity against human HOP62 cells assessed as cell growth at 10 uM after 48 hrs by SRB assay; format: functional; conditions: HOP-62, 48 h, read-out: Activity; how it was run: as §2
KM12 = assay: Cytotoxicity against human KM12 cells assessed as cell growth at 10 uM after 48 hrs by SRB assay; format: functional; conditions: KM12, 48 h, read-out: Activity
OVCAR-8 = assay: Cytotoxicity against human OVCAR8 cells assessed as cell growth at 10 uM after 48 hrs by SRB assay; format: functional; conditions: OVCAR-8, 48 h, read-out: Activity; how it was run: as §1
CCRF-CEM = assay: Cytotoxicity against human CCRF-CEM cells assessed as cell growth at 10 uM after 48 hrs by SRB assay; format: functional; conditions: read-out: Activity
SR = assay: Cytotoxicity against human SR cells assessed as cell growth at 10 uM after 48 hrs by SRB assay; format: functional; conditions: read-out: Activity
How it was run: (§3)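 First stage of the NCI 60 human tumour cell line screen, with each compound tested at a single dose of 10. Cellular protein measured by sulforhodamine B colorimetry after 48 h drug exposure. Growth is calculated against a time-zero cell control and against plates not exposed to drug.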

[2] = molecular target: Telomerase reverse transcriptase (Homo sapiens) (UniProt O14746); assay: Inhibition of human tert transcriptional activity assessed as SEAP activity at 1 uM after 24 hrs by SEAP reporter assay; set-up: scale not given: the % may be the effect or the level left
How it was run: (§4)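 Reporter assay for hTERT transcriptional activity using secreted alkaline phosphatase. About 2 × 10³ cells per well were grown for 24 h at 37 °C, then given fresh medium. Buffer was added to the medium: 2 M diethanolamine, 1 mM MgCl2 and 20 mM L-homoarginine. p-Nitrophenyl phosphate was added to 12 mM final. The rate of absorbance increase was read at 405 nm.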

U-251 = assay: Cytotoxicity against human U251 cells assessed as cell growth at 10 uM after 48 hrs by SRB assay; format: functional; conditions: U-251, 48 h, read-out: Activity; how it was run: as §3
SNB-19 = assay: Cytotoxicity against human SNB19 cells assessed as cell growth at 10 uM after 48 hrs by SRB assay; format: functional; conditions: SNB-19, 48 h, read-out: Activity; how it was run: as §3
SF-539 = assay: Cytotoxicity against human SF539 cells assessed as cell growth at 10 uM after 48 hrs by SRB assay; format: functional; conditions: SF-539, 48 h, read-out: Activity; how it was run: as §1
A549 = assay: Cytotoxicity against human A549 cells assessed as cell growth at 10 uM after 48 hrs by SRB assay; format: functional; conditions: A549, 48 h, read-out: Activity
T47D = assay: Cytotoxicity against human T47D cells assessed as cell growth at 10 uM after 48 hrs by SRB assay; format: functional; conditions: read-out: Activity; how it was run: as §3
Malme-3M = assay: Cytotoxicity against human MALME-3M cells assessed as cell growth at 10 uM after 48 hrs by SRB assay; format: functional; conditions: read-out: Activity
HL-60(TB) = assay: Cytotoxicity against human HL-60(TB) cells assessed as cell growth at 10 uM after 48 hrs by SRB assay; format: functional; conditions: HL-60, 48 h, read-out: Activity
How it was run: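 NCI 60-cell panel first-stage screen at a single dose in the HL-60(TB) leukemia line. Cellular protein was measured by sulforhodamine B colorimetry after 48 h of drug exposure. Growth was referenced to a time-zero cell control and to plates not exposed to drug.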

A498 = assay: Cytotoxicity against human A498 cells assessed as cell growth at 10 uM after 48 hrs by SRB assay; format: functional; conditions: A498, 48 h, read-out: Activity
SK-MEL-28 = assay: Cytotoxicity against human SK-MEL-28 cells assessed as cell growth at 10 uM after 48 hrs by SRB assay; format: functional; conditions: SK-MEL-28, 48 h, read-out: Activity; how it was run: as §1
[3] = Cytotoxicity against human UO31 cells assessed as cell growth at 10 uM after 48 hrs by SRB assay; format: functional; conditions: UO-31, 48 h, read-out: Activity; how it was run: as §3
RPMI-8226 = assay: Cytotoxicity against human RPMI8226 cells assessed as cell growth at 10 uM after 48 hrs by SRB assay; format: functional; conditions: RPMI-8226, 48 h, read-out: Activity; how it was run: as §1
[4] = molecular target: Telomerase reverse transcriptase (Homo sapiens) (UniProt O14746); assay: Inhibition of human tert transcriptional activity assessed as SEAP activity at 10 uM after 24 hrs by SEAP reporter assay; set-up: scale not given: the % may be the effect or the level left; how it was run: as §4
SF-268 = assay: Cytotoxicity against human SF268 cells assessed as cell growth at 10 uM after 48 hrs by SRB assay; format: functional; conditions: SF-268, 48 h, read-out: Activity; how it was run: as §1
LOX IMVI = assay: Cytotoxicity against human LOXIMVI cells assessed as cell growth at 10 uM after 48 hrs by SRB assay; format: functional; conditions: read-out: Activity; how it was run: as §2
HCC 2998 = assay: Cytotoxicity against human HCC2998 cells assessed as cell growth at 10 uM after 48 hrs by SRB assay; format: functional; conditions: HCC 2998, 48 h, read-out: Activity
SN12C = assay: Cytotoxicity against human SN12C cells assessed as cell growth at 10 uM after 48 hrs by SRB assay; format: functional; conditions: read-out: Activity; how it was run: as §1
HCT-116 = assay: Cytotoxicity against human HCT116 cells assessed as cell growth at 10 uM after 48 hrs by SRB assay; format: functional; conditions: HCT-116, 48 h, read-out: Activity
NCI-H23 = assay: Cytotoxicity against human NCI-H23 cells assessed as cell growth at 10 uM after 48 hrs by SRB assay; format: functional; conditions: NCI-H23, 48 h, read-out: Activity; how it was run: as §1

Chain of Telomerase reverse transcriptase (Homo sapiens) (O14746 whole entry): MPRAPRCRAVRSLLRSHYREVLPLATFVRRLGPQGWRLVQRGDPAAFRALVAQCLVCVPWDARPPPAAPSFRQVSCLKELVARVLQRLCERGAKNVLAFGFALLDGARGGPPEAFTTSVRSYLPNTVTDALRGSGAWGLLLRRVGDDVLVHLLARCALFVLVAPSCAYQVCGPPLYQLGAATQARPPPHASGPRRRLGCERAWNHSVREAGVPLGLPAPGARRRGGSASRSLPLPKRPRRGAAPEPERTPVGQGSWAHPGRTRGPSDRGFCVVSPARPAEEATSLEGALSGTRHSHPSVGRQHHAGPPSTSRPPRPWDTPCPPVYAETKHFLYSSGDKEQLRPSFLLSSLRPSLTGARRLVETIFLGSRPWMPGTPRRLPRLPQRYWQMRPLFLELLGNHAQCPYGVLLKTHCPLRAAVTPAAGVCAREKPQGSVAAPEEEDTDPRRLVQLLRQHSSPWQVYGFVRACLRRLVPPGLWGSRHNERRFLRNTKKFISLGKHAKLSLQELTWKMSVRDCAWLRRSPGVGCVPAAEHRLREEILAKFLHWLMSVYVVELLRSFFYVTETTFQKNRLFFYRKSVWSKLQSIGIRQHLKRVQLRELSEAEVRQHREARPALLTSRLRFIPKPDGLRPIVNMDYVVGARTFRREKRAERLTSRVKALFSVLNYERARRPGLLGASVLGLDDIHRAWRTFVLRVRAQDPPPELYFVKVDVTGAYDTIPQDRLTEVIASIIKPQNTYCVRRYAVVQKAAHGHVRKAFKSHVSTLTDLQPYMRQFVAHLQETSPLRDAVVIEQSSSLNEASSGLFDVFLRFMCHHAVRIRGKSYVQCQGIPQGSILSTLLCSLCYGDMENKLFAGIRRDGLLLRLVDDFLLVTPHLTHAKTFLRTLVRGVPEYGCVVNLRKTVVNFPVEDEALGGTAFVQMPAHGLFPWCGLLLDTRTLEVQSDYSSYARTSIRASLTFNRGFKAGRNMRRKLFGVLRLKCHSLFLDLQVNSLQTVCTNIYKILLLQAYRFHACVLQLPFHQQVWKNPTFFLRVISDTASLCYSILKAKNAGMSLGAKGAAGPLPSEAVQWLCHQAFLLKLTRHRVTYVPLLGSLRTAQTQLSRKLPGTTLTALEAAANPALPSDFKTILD

Row | SMILES | growth at 10 µM (MDA-MB-435) | growth at 10 µM (PC-3) | growth at 10 µM (DU-145) | growth at 10 µM (MDA-MB-231) | growth at 10 µM (NCI-H226) | viability at 1 µM [1] | growth at 10 µM (HOP-62) | growth at 10 µM (KM12) | growth at 10 µM (OVCAR-8) | growth at 10 µM (CCRF-CEM) | growth at 10 µM (SR) | Activity [2] | growth at 10 µM (U-251) | growth at 10 µM (SNB-19) | growth at 10 µM (SF-539) | growth at 10 µM (A549) | growth at 10 µM (T47D) | growth at 10 µM (Malme-3M) | growth at 10 µM (HL-60(TB)) | growth at 10 µM (A498) | other results
1 | CN(C)CCCSc1nc2ccc3c(c2[nH]1)C(=O)c1ccccc1C3=O | 72.2% | 36.7% | 36.4% | 56.2% | 74.1% | 108% | 52% | 20.4% | 61.9% | 8.49% | 3.09% | 100% | 74.1% | 79.7% | 57.5% | 51.6% | 45.8% | 88.2% | 12.7% | 76.2% | growth at 10 µM (SK-MEL-28): 102%; growth at 10 µM [3]: 25.5%; growth at 10 µM (RPMI-8226): -13.7%; Activity [4]: 86%; growth at 10 µM (SF-268): 53.1%; growth at 10 µM (LOX IMVI): 28.6%; growth at 10 µM (HCC 2998): 72.7%; growth at 10 µM (SN12C): 37.7%; growth at 10 µM (HCT-116): 27.6%; growth at 10 µM (NCI-H23): 53.8%
2 | CCCSc1nc2ccc3c(c2[nH]1)C(=O)c1ccccc1C3=O | 77.4% | 66.8% | 69.3% | 26.4% | 50.2% | 91% | 59.1% | 55.2% | 44.7% | 70.8% | 71% | 103% | 63% | 92% | 24% | 59.1% | 53.7% | 88.2% | 74.2% | 57.3% | growth at 10 µM (SK-MEL-28): 92.6%; growth at 10 µM [3]: 24.5%; growth at 10 µM (RPMI-8226): 71.8%; Activity [4]: 94%; growth at 10 µM (SF-268): 47.8%; growth at 10 µM (LOX IMVI): 62.6%; growth at 10 µM (HCC 2998): 81.9%; growth at 10 µM (SN12C): 80.4%; growth at 10 µM (HCT-116): 47.7%; growth at 10 µM (NCI-H23): 69.8%
3 | O=C1c2ccccc2C(=O)c2c1ccc1nc(SCCN3CCCC3)[nH]c21 | 66.5% | 6.9% | 17.9% | 63.5% | 88.1% | 90% | 73.7% | 19.6% | 49.4% | -15.4% | 20.2% | 102% | 69.1% | 60.5% | 62.2% | 35.5% | 83.1% | 112% | 37.4% | 71.4% | growth at 10 µM (SK-MEL-28): 100%; growth at 10 µM [3]: 21.2%; growth at 10 µM (RPMI-8226): -60.2%; Activity [4]: 98%; growth at 10 µM (SF-268): 42%; growth at 10 µM (LOX IMVI): 11.9%; growth at 10 µM (HCC 2998): 71.5%; growth at 10 µM (SN12C): 52.9%; growth at 10 µM (HCT-116): 38.8%; growth at 10 µM (NCI-H23): 66.9%
